Assay results published in ChEMBL document CHEMBL2417534, “Discovery and SAR of a novel series of GIRK1/2 and GIRK1/4 activators” (Bioorg Med Chem Lett, 2013).
Each block holds one compound with its values, some of them ahead of it.

Tests used:
[1] = molecular target: T1, Kir3.1/Kir3.4 (Homo sapiens) (UniProt P48549+P48544); test: Activation of GIRK1/4 (unknown origin) by cell-based thallium flux assay relative to control
Method in brief: (§1)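 Loaded with 0.5 μM Thallos-AM for ~60 min at room temperature in HEPES-buffered HBSS pH 7.4. Compounds (11-point, threefold dilutions) added 4 min before a thallium sulfate/bicarbonate stimulus. Fluorescence read at 1 Hz, F/F0 minus vehicle, slope after stimulus. Potency from triplicates. Efficacy normalised to reference activator set at 100%.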

[2] = molecular target: T2, Kir3.1/Kir3.2 (Homo sapiens, UniProt P48051+P48549); test: Activation of GIRK1/2 (unknown origin) by cell-based thallium flux assay
T2 sequence (P48549 whole entry): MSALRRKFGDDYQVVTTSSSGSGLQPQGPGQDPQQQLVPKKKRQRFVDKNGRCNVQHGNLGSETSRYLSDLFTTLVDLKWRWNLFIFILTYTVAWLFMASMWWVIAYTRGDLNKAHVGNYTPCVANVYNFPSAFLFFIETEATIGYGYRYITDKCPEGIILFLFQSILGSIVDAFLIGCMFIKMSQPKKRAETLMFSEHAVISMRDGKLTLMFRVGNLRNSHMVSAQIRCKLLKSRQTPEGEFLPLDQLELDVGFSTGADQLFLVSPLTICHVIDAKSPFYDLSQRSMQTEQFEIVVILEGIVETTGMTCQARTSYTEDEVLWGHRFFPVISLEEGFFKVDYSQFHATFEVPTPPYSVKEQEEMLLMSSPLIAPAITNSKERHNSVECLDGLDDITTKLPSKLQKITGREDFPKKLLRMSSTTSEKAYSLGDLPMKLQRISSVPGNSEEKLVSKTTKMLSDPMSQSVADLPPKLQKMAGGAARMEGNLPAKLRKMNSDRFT
T2 sequence (P48051 whole entry): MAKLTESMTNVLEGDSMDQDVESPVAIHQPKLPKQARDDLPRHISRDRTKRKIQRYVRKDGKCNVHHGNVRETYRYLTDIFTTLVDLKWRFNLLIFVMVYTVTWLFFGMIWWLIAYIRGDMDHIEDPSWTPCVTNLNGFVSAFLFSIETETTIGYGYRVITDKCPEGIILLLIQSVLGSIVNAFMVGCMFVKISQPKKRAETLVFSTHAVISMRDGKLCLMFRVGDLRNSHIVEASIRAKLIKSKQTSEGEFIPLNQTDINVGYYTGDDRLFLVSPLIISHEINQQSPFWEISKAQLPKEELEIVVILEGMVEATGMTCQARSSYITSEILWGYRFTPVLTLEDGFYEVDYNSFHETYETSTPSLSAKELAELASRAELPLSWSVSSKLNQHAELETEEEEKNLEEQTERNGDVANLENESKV
Method in brief: (§2)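 Loaded with 0.5 μM Thallos-AM for ~60 min at room temperature in HEPES-buffered HBSS pH 7.4. Fluorescence read at 1 Hz, F/F0 minus vehicle, slope after stimulus. Potency from triplicates. Efficacy normalised to reference activator set at 100%.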

[3] = molecular target: T3, Kir3.1/Kir3.2 (Homo sapiens) (UniProt P48549+P48051); test: Activation of GIRK1/2 (unknown origin) by cell-based thallium flux assay relative to control; method in brief: as §1
[4] = molecular target: T4, Kir3.1/Kir3.4 (Homo sapiens, UniProt P48544+P48549); test: Activation of GIRK1/4 (unknown origin) by cell-based thallium flux assay; method in brief: as §1
T4 sequence (P48549 whole entry): T2 sequence (P48549 whole entry)
T4 sequence (P48544 whole entry): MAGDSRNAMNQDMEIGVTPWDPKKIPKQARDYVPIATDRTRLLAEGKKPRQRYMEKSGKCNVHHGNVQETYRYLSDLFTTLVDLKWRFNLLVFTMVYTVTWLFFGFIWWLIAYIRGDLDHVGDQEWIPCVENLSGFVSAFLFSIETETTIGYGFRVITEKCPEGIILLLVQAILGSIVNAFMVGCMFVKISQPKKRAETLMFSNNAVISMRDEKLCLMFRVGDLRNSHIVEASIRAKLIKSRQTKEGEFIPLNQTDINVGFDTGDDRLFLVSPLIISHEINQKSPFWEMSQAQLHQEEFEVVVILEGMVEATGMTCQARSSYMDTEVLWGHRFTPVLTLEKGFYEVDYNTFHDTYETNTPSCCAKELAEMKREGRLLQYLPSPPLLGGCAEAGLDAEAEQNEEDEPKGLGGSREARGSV

[5] = molecular target: T1, Kir3.1/Kir3.4 (Homo sapiens); test: Activation of GIRK1/4 (unknown origin) transfected in HEK293 cells at 20 uM after 4 mins by thallium flux-based fluorescence assay relative to ML297; assay type: cell-based
Method in brief: (§3)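 Single-concentration thallium flux in HEK-293 cells stably expressing GIRK1/GIRK2 or GIRK1/GIRK4, loaded with 0.5 μM Thallos-AM for ~60 min at room temperature. 20 μM compound in 0.2% DMSO/HEPES-buffered HBSS (pH 7.4) added, followed 4 min later by a Tl2SO4 bicarbonate stimulus. Read-out is the slope of F/F0 after stimulus, vehicle-subtracted, expressed relative to reference activator.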

[6] = molecular target: T4, Kir3.1/Kir3.4; test: Activation of GIRK1/4 (unknown origin) transfected in HEK293 cells after 4 mins by thallium flux-based fluorescence assay; assay type: cell-based; method in brief: as §1
[7] = molecular target: T3, Kir3.1/Kir3.2 (Homo sapiens); test: Activation of GIRK1/2 (unknown origin) transfected in HEK293 cells at 20 uM after 4 mins by thallium flux-based fluorescence assay relative to ML297; assay type: cell-based; method in brief: as §3
[8] = molecular target: T2, Kir3.1/Kir3.2; test: Activation of GIRK1/2 (unknown origin) transfected in HEK293 cells after 4 mins by thallium flux-based fluorescence assay; assay type: cell-based; method in brief: as §2
[9] = molecular target: T4, Kir3.1/Kir3.4; test: Activation of recombinant human GIRK1/4 expressed in Xenopus oocytes by two-electrode voltage clamp method; assay type: cell-based, Oocyte
[10] = molecular target: T2, Kir3.1/Kir3.2; test: Activation of recombinant human GIRK1/2 expressed in Xenopus oocytes by two-electrode voltage clamp method; assay type: cell-based, Oocyte

Compound: O=C(Cc1ccccc1Cl)Nc1cc(Cl)cc(C(F)(F)F)c1
- EC50 [6]: > 10 µM
- EC50 [8]: > 10 µM

Compound: CN(C)S(=O)(=O)c1cccc(NC(=O)Cc2ccc(Cl)cc2)c1
- Efficacy [1]: 64%
- EC50 [2]: 2.3 µM
- Efficacy [3]: 71%
- EC50 [4]: 2.2 µM

Compound: O=C(Cc1ccccc1Cl)Nc1ccc(Cl)c(C(F)(F)F)c1
- Efficacy [5]: 17%
- EC50 [8]: > 10 µM

Compound: Cc1cccc(NC(=O)Cc2ccccc2Cl)c1
- EC50 [6]: > 10 µM
- EC50 [8]: > 10 µM

Compound: Cc1ccc(NC(=O)Nc2cccc(C#N)c2)cc1S(=O)(=O)N(C)C
- Efficacy [5]: 29%
- Efficacy [7]: 83%

Compound: O=C(Cc1ccccc1Cl)Nc1cccc(Cl)c1
- Efficacy [5]: 22%
- EC50 [8]: > 10 µM

Compound: O=C(Cc1ccccc1Cl)Nc1ccc(C(F)(F)F)cc1
- Efficacy [5]: 20%
- EC50 [6]: 2.1 µM
- EC50 [8]: > 10 µM

Compound: CC(C)(C)c1cccc(NC(=O)Cc2ccccc2Cl)c1
- Efficacy [5]: 76%
- Efficacy [7]: 44%

Compound: CS(=O)(=O)c1cc(NC(=O)Cc2ccccc2Cl)ccc1F
- EC50 [6]: > 10 µM
- EC50 [8]: > 10 µM

Compound: COc1ccc(NC(=O)Nc2ccc(C)c(S(=O)(=O)N(C)C)c2)cc1
- Efficacy [5]: 104%
- EC50 [6]: 5.6 µM
- Efficacy [7]: 101%
- EC50 [8]: 1.7 µM

Compound: COc1ccc(OC)c(NC(=O)Nc2ccc(C)c(S(=O)(=O)N(C)C)c2)c1
- EC50 [6]: > 10 µM
- EC50 [8]: > 10 µM

Compound: Cc1ccc(NC(=O)Nc2ccc(C)c(S(=O)(=O)N(C)C)c2)cc1Cl
- Efficacy [5]: 115%
- EC50 [6]: 6.2 µM
- Efficacy [7]: 91%
- EC50 [8]: 2.9 µM

Compound: Cc1ccc(NC(=O)Nc2ccc(C(F)(F)F)cc2)cc1S(=O)(=O)N(C)C
- EC50 [6]: > 10 µM
- Efficacy [7]: 26%
- EC50 [8]: 1.5 µM

Compound: C[C@@H]1O[C@@H](O[C@H]2[C@H](Oc3cc(O)c4c(c3)O[C@H](c3ccc(O)cc3)CC4=O)O[C@H](CO)[C@@H](O)[C@@H]2O)[C@H](O)[C@H](O)[C@H]1O [NARINGIN]
- EC50 [9]: > 100 µM
- EC50 [10]: > 100 µM

Compound: O=C(Cc1ccccc1Cl)Nc1ccc(Cl)cc1
- EC50 [6]: > 10 µM
- EC50 [8]: > 10 µM

Compound: O=C(Cc1ccccc1Cl)Nc1cccc(OC(F)F)c1
- Efficacy [5]: 119%
- EC50 [8]: > 10 µM

Continued, values first:

- Efficacy [1]: 108%
- EC50 [2]: 3.6 µM
- Efficacy [3]: 107%
- EC50 [4]: 5.2 µM
Compound: Cc1ccc(NC(=O)Cc2ccc(F)cc2)cc1S(=O)(=O)N(C)C

- Efficacy [5]: 55%
- EC50 [6]: 1.8 µM
- Efficacy [7]: 89%
- EC50 [8]: 1.1 µM
Compound: Cc1ccc(NC(=O)Nc2cccc(F)c2)cc1S(=O)(=O)N(C)C

- Efficacy [5]: 106%
- EC50 [6]: 6.8 µM
- Efficacy [7]: 94%
- EC50 [8]: 2.7 µM
Compound: Cc1ccc(NC(=O)Nc2ccccc2Cl)cc1S(=O)(=O)N(C)C

- Efficacy [5]: 100%
- Efficacy [7]: 94%
Compound: Cc1ccc(NC(=O)Nc2ccccc2)cc1S(=O)(=O)N(C)C

- Efficacy [5]: 72%
- EC50 [6]: 2.8 µM
- Efficacy [7]: 92%
- EC50 [8]: 3.3 µM
Compound: Cc1ccc(NC(=O)Nc2ccc(Cl)cc2)cc1S(=O)(=O)N(C)C

- Efficacy [5]: 72%
- EC50 [6]: 7.8 µM
- Efficacy [7]: 111%
- EC50 [8]: 3.9 µM
Compound: Cc1ccc(NC(=O)Nc2ccccc2F)cc1S(=O)(=O)N(C)C

- Efficacy [1]: 123%
- EC50 [2]: 3.3 µM
- Efficacy [3]: 55%
- EC50 [4]: 1.6 µM
Compound: CN(C)S(=O)(=O)c1cccc(NC(=O)Cc2ccccc2Cl)c1

- Efficacy [1]: 114%
- Efficacy [3]: 108%
- EC50 [4]: 1.6 µM
Compound: Cc1ccc(NC(=O)Cc2ccccc2Br)cc1S(=O)(=O)N(C)C

- Efficacy [1]: 104%
- EC50 [2]: 1.1 µM
- Efficacy [3]: 110%
- EC50 [4]: 1.1 µM
Compound: Cc1ccc(NC(=O)Cc2ccccc2Cl)cc1S(=O)(=O)N(C)C
